These results are taken from ChEMBL document CHEMBL4765448, “Multiple biological active 4-aminopyrazoles containing trifluoromethyl and their 4-nitroso-precursors: Synthesis and evaluation” (Eur J Med Chem, 2020).

≈ marks a conversion by molar mass, not a printed value. Calls of active or inactive are those of the source. Where only a bound is given, the exact number is not on record here.

For data set [1], the system named is Erythrocyte. As to the kind of experiment: Antioxidant activity in human erythrocytes assessed as protection against AAPH-induced hemolysis at 50 uM preincubated for 20 mins followed by AAPH addition and measured after 2 hrs by spectrophotometric method relative to control. As to conditions: time 140 min, 2.333 h. The class given is functional. The method, boiled down: (§1)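 Erythrocyte hemolysis assay with AAPH as the free-radical initiator, testing 50 and 400 µM. Results are expressed as relative protection of membranes against oxidative damage, each the mean of two independent experiments.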

A short description of data set [2]: Acute toxicity in mouse at 75 mg/kg, ip administered as single dose. As to conditions: in vivo. In kind it is organism-based. The method, boiled down: (§2)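 Mice, single intraperitoneal dose, following OECD Guideline for testing of chemicals; three mice per dose level; doses tested 10–300 mg/kg. Read-out is the number of survivors out of 3, used to estimate the expected LD50 range.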

Data set [3] is described as follows: Antioxidant activity assessed as ABTS radical scavenging activity measured after 1 hr by UV-vis spectrophotometric method. The class given is functional. The method, boiled down: (§3)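 ABTS cation-radical decolorization was read spectrophotometrically as the fall in absorbance after 1 h. Trolox was the reference. TEAC was taken as the ratio of concentration-response slopes, test/Trolox, and IC50 was also derived. Data are mean ± SEM, n = 3.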

Data set [4] concerns Erythrocyte. As to the kind of experiment: Antioxidant activity in human erythrocytes assessed as protection against AAPH-induced hemolysis at 400 uM preincubated for 20 mins followed by AAPH addition and measured after 2 hrs by spectrophotometric method relative to control. In kind it is functional. As to conditions: time 140 min, 2.333 h. The method, boiled down:
as §1

The nature of data set [5]: Acute toxicity in mouse at 10 mg/kg, ip administered as single dose. In kind it is organism-based. As to conditions: in vivo. A digest of the protocol: as §2
In a further data set the test system is Serratia marcescens. Kind of data set: Antibacterial activity against Serratia marcescens. In kind it is functional.
A further data set relates to Streptococcus pyogenes. As to the kind of experiment: Antibacterial activity against Streptococcus pyogenes. The class given is functional.
The next data set concerns Citrobacter braakii. Kind of data set: Antibacterial activity against Citrobacter braakii. The class given is functional.
For the next data set, the system named is Epidermophyton floccosum. Kind of data set: Antifungal activity against Epidermophyton floccosum. The class given is functional.
The test system of data set [6] is Rattus norvegicus. As to the kind of experiment: Analgesic activity in rat assessed as prolongation of latency period at 15 mg/kg, ip measured after 1 hr by hot-plate test relative to control. The class given is functional. The method, boiled down: (§4)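 Hot-plate test in rats. Compounds were given by intraperitoneal injection. Latency was read at 1 h and, for some compounds, also at 2 h after dosing. Results are expressed as % prolongation of the latent period versus vehicle-treated control. Significance was given as p-values.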
(Thermal pain tests record how soon the animal reacts.)

The test system of the next data set is Nannizzia gypsea. Kind of data set: Antifungal activity against Trichophyton gypseum. In kind it is functional.
For a further data set, the system named is Escherichia coli. Kind of data set: Antibacterial activity against Escherichia coli. The class given is functional.
The next data set has as its system Trichophyton tonsurans. Kind of data set: Antifungal activity against Trichophyton tonsurans. In kind it is functional.
Data set [7] has as its system Rattus norvegicus. As to the kind of experiment: Antiinflammatory activity in rat model of carrageenan-induced paw edema assessed as inhibition of hind paw swelling at 15 mg/kg, ip measured after 5 hrs. In kind it is functional, organism-based. In general terms: Carrageenan injected into the paw causes an acute inflammation.
The test system of the next data set is Neisseria gonorrhoeae. As to the kind of experiment: Antibacterial activity against Neisseria gonorrhoeae. In kind it is functional.
The subject of the next data set is Pseudomonas aeruginosa. As to the kind of experiment: Antibacterial activity against Pseudomonas aeruginosa. The class given is functional.
The next data set relates to Klebsiella pneumoniae. As to the kind of experiment: Antibacterial activity against Klebsiella pneumoniae. The class given is functional.
A further data set deals with Microsporum canis. As to the kind of experiment: Antifungal activity against Microsporum canis. The class given is functional.
For data set [8], the system named is Staphylococcus aureus. Kind of data set: Antibacterial activity against Staphylococcus aureus. The class given is functional.
Data set [9] has as its system Trichophyton interdigitale. As to the kind of experiment: Antifungal activity against Trichophyton mentagrophytes var. interdigitale. The class given is functional.
In data set [10] the test system is Mycobacterium tuberculosis. Kind of data set: Antitubercular activity against Mycobacterium tuberculosis H37Rv. The class given is functional. A digest of the protocol:
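Mycobacterium tuberculosis strain H37Rv; minimum inhibitory concentration (MIC) taken as the lowest level needed to inhibit bacterial growth; isoniazid and pyrazinamide served as reference drugs.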

The test system of another data set is Candida albicans. Kind of data set: Antifungal activity against Candida albicans. In kind it is functional.
A short description of data set [11]: Drug metabolism assessed as nitric oxide release in absence of rat plasma by Griess reagent based assay. The class given is cell-free.
Data set [12] in a line: Drug metabolism assessed as nitric oxide release in presence of rat plasma by Griess reagent based assay. In kind it is cell-free.
Data set [13] has as its system Rattus norvegicus. As to the kind of experiment: Analgesic activity in rat assessed as prolongation of latency period at 15 mg/kg, ip measured after 2 hrs by hot-plate test relative to control. The class given is functional. The method, boiled down: as §4
A further data set has as its system Trichophyton rubrum. As to the kind of experiment: Antifungal activity against Trichophyton rubrum. In kind it is functional.
A further data set has as its system Shigella flexneri. Kind of data set: Antibacterial activity against Shigella flexneri. The class given is functional.
The test system of another data set is Proteus vulgaris. As to the kind of experiment: Antibacterial activity against Proteus vulgaris. In kind it is functional.
Data set [14] is described as follows: Antioxidant activity assessed as AAPH scavenging activity by measuring residual fluorescence at 10 uM measured at 1 min interval for 30 mins by ORAC fluorescein assay relative to control. The class given is functional. The method, boiled down:
(§5)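 ORAC-FL assay with fluorescein as the probe and AAPH as the peroxyl radical generator. The loss of fluorescence over time was followed, and the result is given as % fluorescence restored at 10 and 50 µM. Each value is the mean of two independent experiments.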

Data set [15] is described as follows: Antioxidant activity assessed as trolox equivalent of ABTS radical scavenging activity measured after 1 hr by UV-vis spectrophotometric method. In kind it is functional. A digest of the protocol:
as §3

The nature of data set [16]: Antioxidant activity assessed as AAPH scavenging activity by measuring residual fluorescence at 50 uM measured at 1 min interval for 30 mins by ORAC fluorescein assay relative to control. The class given is functional. A digest of the protocol: as §5
Data set [17] concerns Staphylococcus aureus. Kind of data set: Antibacterial activity against methicillin resistant Staphylococcus aureus. The class given is functional.
Another data set has as its system Trichophyton violaceum. Kind of data set: Antifungal activity against Trichophyton violaceum. The class given is functional.
A further data set concerns HeLa. Kind of data set: Cytotoxicity against human HeLa cells. The class given is functional, cell-based.
Data set [18] deals with Rattus norvegicus. As to the kind of experiment: Antiinflammatory activity in rat model of carrageenan-induced paw edema assessed as inhibition of hind paw swelling at 15 mg/kg, ip measured after 3 hrs relative to control. The class given is functional.
Data set [19] is described as follows: Acute toxicity in mouse at 150 mg/kg, ip administered as single dose. As to conditions: in vivo. The class given is organism-based. The method, boiled down:
as §2

Another data set deals with NHDF. Kind of data set: Cytotoxicity against HDF cells. In kind it is cell-based, Homo sapiens. As to conditions: Homo sapiens, NHDF; read-out: IC50.
Data set [20] relates to Rattus norvegicus. Kind of data set: Antiinflammatory activity in rat model of carrageenan-induced paw edema assessed as inhibition of hind paw swelling at 15 mg/kg, ip measured after 1 hr relative to control. The class given is functional.
Data set [21] is described as follows: Selectivity index, ratio of IC50 for HDF cells to IC50 for human HeLa cells. The class given is toxicity. As to conditions: HDF cells versus HeLa cells, read-out: Ratio IC50.

As for `Nc1c(C(F)(F)F)n[nH]c1-c1cccs1`, the “fold change (FC)” value with Erythrocyte [1] is 1.11; in the data set on Erythrocyte [4], 0.01. Further, the Activity entry is listed as “Toxic” in data set [2] and “Non-Toxic” in data set [5]. Besides, the IC50 (commonly the point on the concentration scale where inhibition reaches its midpoint) in data set [3] is 17.6 µM.
For `Cn1nc(C(F)(F)F)c(N=O)c1-c1cccs1`, the MIC – broadly, the smallest concentration in the dilution series that meets the test's criterion for growth inhibition – against Serratia marcescens was > 500 µg/mL; in the data set on Streptococcus pyogenes, > 500 µg/mL; in the data set with Citrobacter braakii, > 500 µg/mL; against Epidermophyton floccosum it was 50 µg/mL (≈ 191 µM); with Nannizzia gypsea, 50 µg/mL (≈ 191 µM); with Escherichia coli, 500 µg/mL (≈ 1910 µM). Also, the MIC in the data set on Trichophyton tonsurans is 50 µg/mL (≈ 191 µM); against Neisseria gonorrhoeae, 500 µg/mL (≈ 1910 µM); against Pseudomonas aeruginosa it was > 500 µg/mL; in the data set on Klebsiella pneumoniae, > 500 µg/mL; against Microsporum canis, 25 µg/mL (≈ 95.7 µM); in the data set on Staphylococcus aureus [8], > 500 µg/mL. For the same molecule, the MIC in data set [9] is 25 µg/mL (≈ 95.7 µM); in data set [10], 12.5 µg/mL (≈ 47.9 µM); with Candida albicans, 25 µg/mL (≈ 95.7 µM); against Trichophyton rubrum, 12.5 µg/mL (≈ 47.9 µM); in the data set on Shigella flexneri, > 500 µg/mL; against Proteus vulgaris, > 500 µg/mL. Further, the Activity in the data set on Rattus norvegicus [6] was determined as 29.8%; in the data set on Rattus norvegicus [13] it was 43.8%. In addition, the outcome in the data set with Rattus norvegicus [7] was Active. The Drug metabolism entry is “Metabolite not detected” in data set [11] and “Metabolite detected” in data set [12].
`O=Nc1c(C(F)(F)F)n[nH]c1-c1cccs1`: the minimum inhibitory concentration (MIC) against Serratia marcescens is 250 µg/mL (≈ 1010 µM); with Streptococcus pyogenes, 7.8 µg/mL (≈ 31.6 µM); in the data set with Citrobacter braakii it was 250 µg/mL (≈ 1010 µM); with Epidermophyton floccosum it was 50 µg/mL (≈ 202 µM); against Nannizzia gypsea it was 50 µg/mL (≈ 202 µM); against Escherichia coli it was 250 µg/mL (≈ 1010 µM). For the same molecule, the MIC was 50 µg/mL (≈ 202 µM) in the data set on Trichophyton tonsurans; 62.5 µg/mL (≈ 253 µM) in the data set on Neisseria gonorrhoeae; > 500 µg/mL in the data set on Pseudomonas aeruginosa; 500 µg/mL (≈ 2020 µM) with Klebsiella pneumoniae; 25 µg/mL (≈ 101 µM) against Microsporum canis; 15.6 µg/mL (≈ 63.1 µM) against Staphylococcus aureus [8]. Moreover, the MIC in [9] amounted to 50 µg/mL (≈ 202 µM); in data set [10] it was 3.1 µg/mL (≈ 12.5 µM); with Candida albicans, 50 µg/mL (≈ 202 µM); with Staphylococcus aureus [17] it was 62.5 µg/mL (≈ 253 µM); in the data set with Trichophyton rubrum, 12.5 µg/mL (≈ 50.6 µM); with Shigella flexneri it was 500 µg/mL (≈ 2020 µM). The molecule further returned an MIC in the data set with Proteus vulgaris of 31.2 µg/mL (≈ 126 µM). The Activity in data set [14] was -56.2%; in [15], 0.02 equiv; in data set [2], “Toxic”; in data set [16] it was -98.7%. Moreover, the “fold change (FC)” value in the data set on Erythrocyte [1] is 1.18; in the data set with Erythrocyte [4], 1.12. Moreover, the outcome in the data set on Rattus norvegicus [7] was Active. The Drug metabolism result in data set [11] is on record as “Metabolite not detected”.
In the case of `Cn1nc(C(F)(F)F)c(N=O)c1-c1ccccc1`, the MIC was 6.25 µg/mL (≈ 24.5 µM) in the data set with Trichophyton violaceum; > 500 µg/mL against Serratia marcescens; > 500 µg/mL against Streptococcus pyogenes; > 500 µg/mL in the data set on Citrobacter braakii; 0.38 µg/mL (≈ 1.49 µM) against Epidermophyton floccosum; 25 µg/mL (≈ 98 µM) against Nannizzia gypsea. Besides, the MIC with Escherichia coli is > 500 µg/mL; against Trichophyton tonsurans it was 3.12 µg/mL (≈ 12.2 µM); with Neisseria gonorrhoeae it was 62.5 µg/mL (≈ 245 µM); against Pseudomonas aeruginosa, > 500 µg/mL; in the data set on Klebsiella pneumoniae, > 500 µg/mL; with Microsporum canis it was 100 µg/mL (≈ 392 µM). For the same molecule, the minimal inhibitory concentration (MIC) against Staphylococcus aureus [8] is > 500 µg/mL; in data set [9], 12.5 µg/mL (≈ 49 µM); against Trichophyton rubrum, 12.5 µg/mL (≈ 49 µM); against Shigella flexneri, > 500 µg/mL; in the data set with Proteus vulgaris, > 500 µg/mL. Moreover, the Activity result in the data set with HeLa is “Dose-dependent effect”; in data set [14], 3%; in the data set on Rattus norvegicus [6] it was 80.2%; in [15] it was 0.01 equiv; in data set [19], “Non-Toxic”; in [16] it was 16.1%. Further, the IC50 was 63.9 µM in the data set with HeLa (Homo sapiens, HeLa, read-out: IC50) and 49.5 µM in the data set with NHDF. Further, the entries for the “fold change (FC)” value in the data set with Erythrocyte [1] and with Erythrocyte [4] were 1 and 1.02, respectively. For the same molecule, the inhibition entry with Rattus norvegicus [18] and in the data set with Rattus norvegicus [20] was “inactive” in each case. Besides, the result in the data set on Rattus norvegicus [7] was Active. For the same molecule, the MIC entry in the data set on Candida albicans is “inactive”. In addition, the Drug metabolism entry in data set [11] was “Metabolite not detected”; in data set [12] it was “Metabolite detected”. Also, the selectivity ratio in data set [21] came out at 0.77.
